miR122 inh: blocks miR-122 activity in Huh7 sensor cells; Huh7 miR-122 Renilla luciferase sensor, 48 h; neutral wells = 0, positive control = 100; activation (reporter increase), % at 12.5 µM; 340,000 tested, 0.3% active; AID 602342;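 active = mean replicate activation score at least 90 and every replicate individually at or above 90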;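 note: higher luciferase means less miR-122 activity so hits act as miR-122 inhibitors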
CAL PDZ FP-1: blocks peptide binding to the human CAL PDZ domain; 300,000 tested, 0.92% active; inhibition, % at 24.9 µM; purified CAL PDZ, TMR-peptide fluorescence polarization, 1 h; AID 602252;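 active = mean inhibition of at least 30% with at least half of replicates also reaching 30%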;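 note: 0% = DMSO neutral control and 100% = excess unlabeled competitor peptide PRC23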
CAL PDZ FP-2: blocks peptide binding to human CAL PDZ domain; Q9HD26; purified CAL PDZ, TMR-peptide fluorescence polarization, 1 h; inhibition, % at 20 µM; 330,000 tested, 0.02% active; AID 504414;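 active = highest replicate inhibition of at least 40%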;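 note: plate controls were DMSO neutral control wells for no effect and unlabeled competitor peptide control wells for full effect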
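Assay system – tagged CAL PDZ protein CerCALP, purified · Timing – 1 h at RT · Compound – single point, 20 µM · Measured by – fluorescence polarization from S- and P-plane intensities, G-factor corrected · Evaluation – inhibition from polarization loss · Probe or stimulus – TMR reporter peptide T*-PRC34 · Buffer or medium – pH 7.4 phosphate-saline buffer, reducing agent, detergent, IgG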
PGC1a acetyl inh: lowers PGC1a acetylation signal in U2OS cells; AlphaScreen anti-acetyl-lysine; with virally co-expressed GCN5 acetyltransferase; inhibition, % at 15.6 µM; 350,000 tested, 0.17% active; AID 651687;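 active = every replicate shows inhibition of at least 40%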;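 note: 0% = neutral control wells and 100% = positive control wells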
CFTR F508del cor: correctors of CFTR F508del function in bronchial epithelial cells. CFBE cells, YFP halide quenching; stimulated with forskolin plus potentiator P3; % fluorescence drop versus neutral controls. activity (quench increase), % at 7.58 µM. 350,000 tested, 0.36% active. AID 720511;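 active = mean added fluorescence quench of at least 8% versus neutral control, with both replicates also reaching 8%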;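 note: cells transiently co-express mutant CFTR-F508del with the halide-sensitive YFP; corrector assay measuring rescue of mutant channel to the surface after 24 h compound exposure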
ARNT TACC3 PPI: disrupts binding between human ARNT and TACC3; AlphaScreen His-ARNT PAS-B/GST-TACC3 binding, luminescence; TACC3 fragment carries E629A point mutation; inhibition, % at 9.99 µM; 390,000 tested, 0.66% active;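 active = mean inhibition of replicates at least 50% and at least half of replicates each reaching 50%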;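 note: 0% = complete ARNT plus TACC3 wells and 100% = ARNT alone without TACC3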
* marks the source's active call; other numbers are inactive results; / = no result given; + = active, no number; [ ] = another dose, or the depositor's remark. Most compounds without a hit are left out; they make up all but 1.7% or so of the library.

SMILES	miR122 inh	CAL PDZ FP-1	CAL PDZ FP-2	PGC1a acetyl inh	CFTR F508del cor	ARNT TACC3 PPI
Cc1cc2nc(SC(C)C(=O)O)[nH]c2cc1C (stereo unspecified)	-8.8	+	-2.7	/	/	-10.1
COc1ccc(CN2CCC(n3nccc3NC(=O)C3CC3)CC2)c(OC)c1OC	-8.3	71.3*	0.2	-9.8	-0.5	-2.9
O=C(CSc1nnc(-c2ccc(Br)cc2)n1C1CCCCC1)N1CCCC1	-2.8	55.8*	-0.5	-7.1	/	1.0
Cc1cccc(OCC(=O)NNC(=O)c2ccc([N+](=O)[O-])cc2)c1	-0.2	3.7	-2.7	/	-0.1	3.6
Cc1n[nH]c(=S)n(NC(=O)/C=C/C(=O)Nn2c(=S)[nH]nc(C)c2=O)c1=O	/	-1.9	-1.8	/	2.0	65.6*
C[C@@H]1CN([C@@H](C)CO)C(=O)Cc2cc(NS(=O)(=O)c3cccs3)ccc2O[C@@H]1CN(C)C(=O)Nc1ccc(F)cc1	5.6[16.7 µM]	/	/	0.8	-0.8	1.8
COc1c(O[C@@H]2O[C@H](CO)[C@@H](O)[C@H](O)[C@H]2O)cc2c(c1OC)-c1ccc(SC)c(=O)cc1C(NC(C)=O)CC2 (stereo partly specified)	24.3	-1.5	-0.7	/	13.8*	25.6
C[C@@H]1CN([C@H](C)CO)C(=O)c2cc(NC(=O)Cc3ccccc3)ccc2O[C@@H]1CN(C)S(=O)(=O)c1ccc(Cl)cc1	98.6*[16.7 µM]	/	/	5.3	6.6	0.9
CCc1cccc(NS(=O)(=O)c2ccc3c(c2)n(C)c(=O)n3C)c1	116.8*	-5.6	-0.8	/	-5.0	-1.3
Cc1cc(C)nc(N2CCC(C(=O)NCc3ccco3)CC2)n1	7.3	4.7	-0.5	94.9*	/	-12.1
COc1ccc(CN(C)C[C@H]2Oc3ccc(NC(=O)CCC(F)(F)F)cc3CC(=O)N([C@@H](C)CO)C[C@H]2C)cc1	-4.9[16.7 µM]	/	/	-16.8	-1.2	2.7
CO[C@H]1CN(C)C(=O)c2cc(NC(C)=O)ccc2OC[C@@H](C)N(C(=O)c2cccnc2)C[C@@H]1C	0.5[16.7 µM]	/	/	0.7	1.0	-9.0
CO[C@H]1CN(C)C(=O)c2cc(NC(=O)C3CCOCC3)ccc2OC[C@H](C)N(Cc2cccnc2)C[C@@H]1C	/	/	/	7.5	2.1	/
CCOC(=O)C1CCCN(Cc2nc(N)nc(Nc3ccc(OC)cc3)n2)C1 (stereo unspecified)	-1.0	-5.4	-0.7	1.4	/	31.2*
COc1ccccc1NC(=O)N[C@@H]1CC[C@@H](CC(=O)NCc2ccc(Cl)c(Cl)c2)O[C@H]1CO	/	/	/	0.4	1.8	-7.4
Cn1c(-c2ccc3c(c2)OCO3)cnc1N	-4.2	-3.2	-0.1	-1.7	/	53.9*
Oc1ccc(COCc2ccccc2)c2cccnc12	-13.7	/	-1.7	-10.6	/	79.6*
C[C@@H]1CN([C@@H](C)CO)C(=O)Cc2cc(NC(=O)CCN3CCOCC3)ccc2O[C@H]1CN(C)C(=O)Nc1ccc2c(c1)OCO2	2.1[16.7 µM]	/	/	2.6	-0.1	29.6
COc1ccc(NC(=O)Nc2ccc3c(c2)CC(=O)N([C@@H](C)CO)C[C@H](C)[C@H](CN(C)Cc2ccc(Oc4ccccc4)cc2)O3)cc1	-2.3[16.7 µM]	/	/	-7.5	-0.2	8.9
CN(C)c1ccc(C(=O)OCC(=O)NC2CCCCCC2)cc1	0.5	31.9*	27.7	20.8	-1.4	-2.7
C=CC[C@]1(C(=O)NCc2ccccc2)N=C(c2ccc(OCCCO)cc2)O[C@H]1c1ccccc1	/	/	/	/	1.2	3.2
CN(CC(=O)NCC(=O)Nc1ccc(F)cc1)CC(=O)Nc1ccc(Cl)c(C(F)(F)F)c1	2.2	46.7*	-0.6	-12.6	-0.8	-6.9
O=C(O)C1=C[C@H](c2ccc3c(c2)Cc2ccccc2-3)C[C@H](OCCCCO)O1	/	/	/	9.2	-1.9	0.8
CCCNC(=O)N1[C@H](CNC(C)=O)[C@H](c2ccc(-c3ccccc3)cc2)[C@@H]1CO	-21.4[16.7 µM]	/	/	1.2	-0.5	-0.2

High-throughput results: PubChem BioAssay, Broad Institute
